Experimental data reported in article PMC10546156 (Journal for Immunotherapy of Cancer, 2023).

The substances below were run on HLA-typed donor PBMC, CD8 T cells (assay: Immunogenicity assessment: tetramer/dextramer staining of donor T cells). Conditions: two C*07:01 healthy donor buffy coats, prior to or after sequential dextramer enrichment.
Format: cell-based, human
How it was run: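 Dextramers were assembled from UV-exchange MHC monomers. 1–3×10^8 PBMC were treated with 50 nM dasatinib plus FcR block (30 min, 37°C), then with 10 µg/mL dextramer pool (1 h, 4°C), and bead-enriched sequentially over two columns. Enriched cells were either surface-stained for flow cytometry with the whole sample acquired, or expanded 10–14 days (irradiated allogeneic feeders, anti-CD3/28, IL-2 300 IU/mL, IL-7/IL-15 5 ng/mL) before re-enrichment.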

Substance	C*07:01 PP-CTL responses by dextramer pool
_FRRS(ph)PTKSSL_ [pRBM14]	could not detect responses
_HRYS(ph)TPHAF_ [pRAF1]	could not detect responses
_KRAS(ph)FAKSV_ [pWNK]	could not detect responses
_KRAS(ph)GQAFEL_ [pSTMN]	could not detect responses
_RRFS(ph)GTAVY_ [pZNF518A]	could not detect responses
_RRPS(ph)LLSEF_ [pNCOR]	could not detect responses
_RRYS(ph)DPPTY_ [pMYO9B]	could not detect responses
